Assay results gathered from unrelated publications.
EGFR A750P/del747-749: Epidermal growth factor receptor (EGFR, Homo sapiens, UniProt P00533, A750P/del747-749)
EGFR L861Q: Epidermal growth factor receptor (EGFR, Homo sapiens, UniProt P00533, L861Q)
EGFR T790M: Epidermal growth factor receptor (EGFR, Homo sapiens, UniProt P00533, T790M)
EGFR G719S: Epidermal growth factor receptor (EGFR, Homo sapiens, UniProt P00533, G719S)
EGFR del752-759: Epidermal growth factor receptor (EGFR, Homo sapiens, UniProt P00533, del752-759)
EGFR G719C: Epidermal growth factor receptor (EGFR, Homo sapiens, UniProt P00533, G719C)
EGFR del747-752/P753S: Epidermal growth factor receptor (EGFR, Homo sapiens, UniProt P00533, del747-752/P753S)
EGFR: Epidermal growth factor receptor (EGFR, Homo sapiens, UniProt P00533)

Structure (SMILES) | target | read-out | method | concentration | remaining binding
c1ccc(N2CCN(Cc3nc4ccccc4[nH]3)CC2)nc1 | EGFR A750P/del747-749 | cell-free assay | competition with immobilised ligand | 1 µM | 100%
O=C(NCC1CCOCC1)c1n[nH]cc1NC(=O)c1c(F)cccc1F | Epidermal growth factor receptor (EGFR, Homo sapiens, UniProt P00533, L858R) | binding | competition with immobilised ligand | 1 µM | 89%
CC1CCCN1c1nccc(-c2cnn3ncccc23)n1 (centres unmarked) | EGFR L861Q | binding |  | 1 µM | 100%
COc1cnc(Nc2cccc(S(N)(=O)=O)c2)nc1N1CCN(c2ccccc2)CC1 | EGFR T790M | binding | competition with immobilised ligand | 1 µM | 72%
C[C@@H]1CCN(c2nccc(-c3cnn4ncccc34)n2)C1 | EGFR T790M | binding |  | 1 µM | 79%
Cc1cnc(Nc2ccc(C(=O)N3CCC(N4CCCC4)CC3)cc2)nc1-c1cc2ccccc2s1 | EGFR G719S | binding | competition with immobilised ligand | 1 µM | 97%
Cc1cnn2ncc(-c3ccnc(N(C)C)n3)c2c1 | EGFR del752-759 | binding |  | 1 µM | 100%
Nc1ncc2c(n1)-c1c([nH]c3ccc(C#CC4CC4)cc13)CCCC2 | EGFR T790M | binding | competition with immobilised ligand | 1 µM | 86%
O=C(c1ccc(Nc2ncc(Cl)c(-c3cc4ccccc4s3)n2)cc1)N1CCC(N2CCCC2)CC1 | EGFR G719C | binding | competition with immobilised ligand | 1 µM | 88%
C[C@H](c1ccnc(Nc2nc3ccc(-c4cc(N(C)C)ncn4)cc3[nH]2)c1)N1CCN(C(=O)CC(F)(F)F)CC1 | EGFR del747-752/P753S | cell-free assay | competition with immobilised ligand | 0.1 µM | 69%
COc1cnc(Nc2cccc(S(N)(=O)=O)c2)nc1N1CCN(c2ccccc2)C(=O)C1 | EGFR L861Q | binding | competition with immobilised ligand | 1 µM | 100%
F[C@@H]1CCN(c2nccc(-c3cnn4ncccc34)n2)C1 | EGFR | binding |  | 1 µM | 91%
O=C(NCCCN1CCOCC1)c1ccc(Nc2nccc(-c3cc4ccccc4s3)n2)cc1 | EGFR G719C | binding | competition with immobilised ligand | 1 µM | 99%
O=C(Nc1c[nH]nc1C(=O)NC1CCNCC1)c1cc(F)cc(F)c1 | EGFR G719S | binding | competition with immobilised ligand | 1 µM | 100%
O=C(c1ccc(Nc2nccc(-c3cc4ccccc4s3)n2)cc1)N1CCC(N2CCCC2)CC1 | EGFR T790M | binding | competition with immobilised ligand | 1 µM | 67%
CN(C)c1nccc(-c2cnn3ncccc23)n1 | EGFR | binding |  | 1 µM | 100%

Structure (SMILES) | target | read-out | method | concentration | remaining binding
c1cncc(-c2cccc(Nc3nccc(NC4CCCCC4)n3)c2)c1 | EGFR G719S | binding | competition with immobilised ligand | 10 µM | 68%
CC(=O)C1=C(C)N(c2cccc(C(F)(F)F)c2)C(=O)N[C@@H]1c1ccc(C#N)nc1 | EGFR G719C | cell-free assay | competition with immobilised ligand | 1 µM | 100%
O=C(NCCCN1CCOCC1)c1ccc(Nc2ncc(Cl)c(-c3ccc(Cl)s3)n2)cc1 | EGFR G719S | binding | competition with immobilised ligand | 1 µM | 100%
Cc1noc([C@H]2C[C@@H](c3ccc(C(F)(F)F)cc3)CN(C(=O)N3CCS(=O)(=O)C3)C2)n1 | EGFR del747-752/P753S | cell-free assay | competition with immobilised ligand | 1 µM | 78%
CNC(=O)[C@@H]1CC[C@@H](n2c(-c3ccc4cnccc4c3)nc3ccc(C(=O)NCc4cccc(C(N)=O)c4)cc32)C1 | EGFR G719C | binding | competition with immobilised ligand | 1 µM | 100%
CN(C)c1nccc(-c2cnc3ncccn23)n1 | EGFR G719C | binding |  | 1 µM | 100%
O=C(c1ccc(Nc2ncc(Cl)c(-c3ccc(Cl)s3)n2)cc1)N1CCC(N2CCCC2)CC1 | Epidermal growth factor receptor (EGFR, Homo sapiens, UniProt P00533, del746-750) | binding | competition with immobilised ligand | 1 µM | 90%
CN1CCN(c2ccc(Nc3nccc(-c4cccc([N+](=O)[O-])c4)n3)cc2C(F)(F)F)CC1 | EGFR G719S | binding |  | 10 µM | 98%
CO[C@@H](C)c1c(Nc2ccc([C@@H](N(C)C(=O)C3CCS(=O)(=O)CC3)C(F)(F)F)cc2)cnc2cc(Cl)nn12 | EGFR G719S | cell-free assay | competition with immobilised ligand | 1 µM | 96%
CN(C)c1ncc(F)c(-c2cnn3ncccc23)n1 | Epidermal growth factor receptor (EGFR, Homo sapiens, UniProt P00533, L858R/T790M) | binding |  | 1 µM | 74%
CNCc1ccccc1-c1csc([C@H](C)Nc2nc(C)nc3cc(OC)c(OC)cc23)c1 | EGFR G719C | cell-free assay | competition with immobilised ligand | 1 µM | 85%
COc1ccnn2ncc(-c3ccnc(N(C)C)n3)c12 | EGFR | binding |  | 1 µM | 79%
CN(C)CC#Cc1ccc(OCCCc2sc(N3CCc4cccc(C(=O)Nc5nc6ccccc6s5)c4C3)nc2C(=O)O)c(F)c1 | EGFR del747-752/P753S | cell-free assay | competition with immobilised ligand | 1 µM | 100%
CN1CCN(c2ccc(Nc3nccc(-c4ccccc4)n3)cc2C(F)(F)F)CC1 | EGFR del752-759 | binding |  | 10 µM | 100%
C[C@H](c1ccc(F)cc1)N(Cc1cccc(C(=O)O)c1)C(=O)c1cnc2ccccc2c1 | EGFR G719S | cell-free assay | competition with immobilised ligand | 1 µM | 100%
CCN1CCN(Cc2ccc(C(=O)Nc3ccc(C)c(Oc4ccc5c(c4)CC(=O)N5)c3)cc2C(F)(F)F)CC1 | EGFR A750P/del747-749 | binding | competition with immobilised ligand | 1 µM | 100%
